Values belong to the compound of their own block, whether it stands above or below them. The source made the active and inactive calls. The calls are words filed in the database; no cut-off is given here.
Experiments:
Mus musculus [1] = experiment: In vivo inhibition of alpha4beta1 integrin expressed in human Molt-4 cells xenografted into mouse at 60 nmol/kg, iv up to 24 hrs by NIRF imaging; type: functional, organism-based
Procedure, shortened: (§1)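 Nude (nu/nu) mice bearing subcutaneous shoulder Molt-4 xenografts (about 5 × 10^6 cells injected; tumors 0.5–1.0 cm). Probe made by complexing biotinylated ligand with SA-Alexa Fluor680 at 5:1 molar ratio, 1 h, 4 °C. Given 60 nmol kg-1 i.v. (n = 3). Imaged under pentobarbital anesthesia (60 mg kg-1 i.p.) at 0–44 h; excitation 625 nm, emission 700 nm, 30 s exposure. Tumor vs normal ROI intensities compared.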

[2] = molecular target: Integrin alpha2/beta1 (Homo sapiens) (UniProt P05556+P17301); experiment: Binding affinity to alpha2beta1 integrin expressed in CHO cells by flow cytometry; type: cell-based
Procedure, shortened: (§2)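 Cells (0.5 × 10^6) incubated with biotinylated ligand (100 nM) for 1 h at 4 °C in TBS with 1 mM Mg2+/Mn2+, washed, then stained with SA-PE. Fluorescence of 10,000 cells read by flow cytometry. Integrin-transfected CHO lines as previously described; α4 expression probed with anti-α4 mAb P1H4 plus FITC secondary.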

[3] = molecular target: T1, Integrin alpha-4/beta-1 (Homo sapiens) (UniProt P05556+P13612); experiment: Inhibition of integrin alpha-4-beta-1-mediated Jurkat cell adhesion to CS-1 coated surface by BCECF fluorescence analysis
CHO [4] = experiment: Binding affinity to alpha4beta1 integrin G184A mutant expressed in CHO cells by flow cytometry; type: cell-based
Procedure, shortened: (§3)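 CHO cells stably expressing wild-type or single-Ala mutant human α4 paired with endogenous hamster β1. Cells incubated with biotinylated ligand in TBS (1 mM Mn2+), then SA-PE, and read by flow cytometry. Binding normalized to α4 expression measured with mAb B5G10. Mean ± s.d. of triplicates.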

CHO [5] = experiment: Binding affinity to human alpha4 Y195A mutant/hamster beta-1 integrin expressed in CHO cells by flow cytometry; type: cell-based; procedure, shortened: as §3
[6] = molecular target: T1, Integrin alpha-4/beta-1 (Homo sapiens); experiment: Binding affinity to alpha4beta1 integrin expressed in CHO cells by flow cytometry; type: cell-based; procedure, shortened: as §2
Mus musculus [7] = experiment: In vivo inhibition of alpha4beta1 integrin expressed in human Molt-4 cells xenografted into mouse at 60 nmol/kg, iv up to 44 hrs by NIRF imaging; type: functional, organism-based; procedure, shortened: as §1
CHO [8] = experiment: Binding affinity to human alpha4 S185A mutant/hamster beta-1 integrin expressed in CHO cells by flow cytometry; type: cell-based; procedure, shortened: as §3
[9] = molecular target: Integrin alpha-M/beta-2 (Homo sapiens) (UniProt P05107+P11215); experiment: Binding affinity to alphaMbeta2 integrin expressed in CHO cells by flow cytometry; type: cell-based; procedure, shortened: as §2
[10] = molecular target: T1, Integrin alpha-4/beta-1 (Homo sapiens); experiment: Binding affinity to alpha4beta1 integrin expressed in human K562 cells by flow cytometry; type: cell-based; procedure, shortened: as §2
CHO [11] = experiment: Binding affinity to human alpha4 G181A mutant/hamster beta-1 integrin expressed in CHO cells by flow cytometry; type: cell-based; procedure, shortened: as §3
CHO [12] = experiment: Binding affinity to human alpha4 Y202A mutant/hamster beta-1 integrin expressed in CHO cells by flow cytometry; type: cell-based; procedure, shortened: as §3
CHO [13] = experiment: Binding affinity to human alpha4 K203A mutant/hamster beta-1 integrin expressed in CHO cells by flow cytometry; type: cell-based; procedure, shortened: as §3
[14] = molecular target: T1, Integrin alpha-4/beta-1 (Homo sapiens); experiment: Binding affinity to alpha4beta1 integrin expressed in peripheral blood lymphocytes in presence of Mn2+; type: cell-based
Procedure, shortened: (§4)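 Normal peripheral blood lymphocytes isolated from healthy-donor blood by Ficoll-Paque gradient. Cells (0.5 × 10^6) incubated 1 h at 4 °C with biotinylated ligand (100 nM) in TBS, then SA-PE, and 10,000 cells read by flow cytometry. Mn2+ added for integrin activation where indicated. Activation state checked with anti-β1 LIBS mAb.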

CHO [15] = experiment: Binding affinity to human alpha4 Y187A mutant/hamster beta-1 integrin expressed in CHO cells by flow cytometry; type: cell-based; procedure, shortened: as §3
CHO [16] = experiment: Binding affinity to human alpha4 T189A mutant/hamster beta-1 integrin expressed in CHO cells by flow cytometry; type: cell-based; procedure, shortened: as §3
[17] = molecular target: T1, Integrin alpha-4/beta-1 (Homo sapiens); experiment: Binding affinity to alpha4beta1 integrin transfected human Molt-4 cells by flow cytometry; type: cell-based; procedure, shortened: as §2
CHO [18] = experiment: Binding affinity to human alpha4 W188A mutant/hamster beta-1 integrin expressed in CHO cells by flow cytometry; type: cell-based; procedure, shortened: as §3
CHO [19] = experiment: Binding affinity to wild type human alpha4hamster beta-1 integrin expressed […] cells by flow cytometry; type: cell-based; procedure, shortened: as §3
[20] = molecular target: T1, Integrin alpha-4/beta-1 (Homo sapiens); experiment: Binding affinity to alpha4beta1 integrin expressed in human Reh cells by flow cytometry; type: cell-based; procedure, shortened: as §2
CHO [21] = experiment: Binding affinity to human alpha4 S191A mutant/hamster beta-1 integrin expressed in CHO cells by flow cytometry; type: cell-based; procedure, shortened: as §3
[22] = molecular target: T1, Integrin alpha-4/beta-1 (Homo sapiens); experiment: Inhibition of integrin alpha-4-beta-1-mediated Jurkat cell adhesion to VCAM-1 coated surface by BCECF fluorescence analysis; type: cell-based
[23] = molecular target: T1, Integrin alpha-4/beta-1 (Homo sapiens); experiment: Binding affinity to alpha4beta1 integrin expressed in human HL-60 cells by flow cytometry; type: cell-based; procedure, shortened: as §2
CHO [24] = experiment: Binding affinity to human alpha4 G190A mutant/hamster beta-1 integrin expressed in CHO cells by flow cytometry; type: cell-based; procedure, shortened: as §3
CHO [25] = experiment: Binding affinity to human alpha4 N196A mutant/hamster beta-1 integrin expressed in CHO cells by flow cytometry; type: cell-based; procedure, shortened: as §3
[26] = molecular target: T1, Integrin alpha-4/beta-1 (Homo sapiens); experiment: Binding affinity to alpha4beta1 integrin expressed in peripheral blood lymphocytes; type: cell-based; procedure, shortened: as §4
CHO [27] = experiment: Binding affinity to human alpha4 S186A mutant/hamster beta-1 integrin expressed in CHO cells by flow cytometry; type: cell-based; procedure, shortened: as §3
[28] = molecular target: ITGA6-ITGB1 complex (Homo sapiens) (UniProt P05556+P23229); experiment: Binding affinity to alpha6beta1 integrin expressed in CHO cells by flow cytometry; type: cell-based; procedure, shortened: as §2
CHO [29] = experiment: Binding affinity to human alpha4 N200A mutant/hamster beta-1 integrin expressed in CHO cells by flow cytometry; type: cell-based; procedure, shortened: as §3
[30] = molecular target: Intercellular adhesion molecule (ICAM-1), Integrin alpha-L/beta-2 (Homo sapiens) (UniProt P20701+P05362+P05107); experiment: Binding affinity to alphaLbeta2 integrin expressed in CHO cells by flow cytometry; type: cell-based; procedure, shortened: as §2
CHO [31] = experiment: Binding affinity to human alpha4 K201A mutant/hamster beta-1 integrin expressed in CHO cells by flow cytometry; type: cell-based; procedure, shortened: as §3
CHO [32] = experiment: Binding affinity to human alpha4 P183A mutant/hamster beta-1 integrin expressed in CHO cells by flow cytometry; type: cell-based; procedure, shortened: as §3
[33] = molecular target: ITGB1-ITGA9 complex (Homo sapiens) (UniProt P05556+Q13797); experiment: Binding affinity to alpha9beta1 integrin expressed in CHO cells by flow cytometry; type: cell-based; procedure, shortened: as §2

Integrin alpha-M/beta-2 (Homo sapiens), sequence (P05107 23-769 limits assumed, other chains not shown): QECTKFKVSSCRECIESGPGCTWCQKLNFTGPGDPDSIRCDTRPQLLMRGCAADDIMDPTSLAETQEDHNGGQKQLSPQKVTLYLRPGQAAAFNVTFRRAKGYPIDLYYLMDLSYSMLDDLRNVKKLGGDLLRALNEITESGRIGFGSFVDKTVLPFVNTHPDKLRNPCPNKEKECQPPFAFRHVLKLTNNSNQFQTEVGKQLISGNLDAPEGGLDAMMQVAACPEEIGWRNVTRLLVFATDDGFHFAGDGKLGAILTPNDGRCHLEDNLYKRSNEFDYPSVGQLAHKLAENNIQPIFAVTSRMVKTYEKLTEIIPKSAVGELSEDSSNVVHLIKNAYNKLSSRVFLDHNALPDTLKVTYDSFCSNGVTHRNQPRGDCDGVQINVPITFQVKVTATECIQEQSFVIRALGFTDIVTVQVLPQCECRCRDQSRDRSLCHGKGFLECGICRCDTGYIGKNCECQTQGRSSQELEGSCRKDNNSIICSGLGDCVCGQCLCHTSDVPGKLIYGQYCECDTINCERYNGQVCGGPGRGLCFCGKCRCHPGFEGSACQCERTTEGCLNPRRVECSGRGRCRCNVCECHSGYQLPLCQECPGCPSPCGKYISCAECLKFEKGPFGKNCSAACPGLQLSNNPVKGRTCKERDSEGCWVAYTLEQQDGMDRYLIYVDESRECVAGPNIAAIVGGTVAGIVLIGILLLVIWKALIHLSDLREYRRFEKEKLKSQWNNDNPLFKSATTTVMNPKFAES

SMILES: Cc1ccccc1NC(=O)Nc1ccc(CC(=O)N[C@@H](CCCCNC(=O)/C=C/c2cccnc2)C(=O)N[C@@H](CCCC(=O)O)C(=O)NC2(C(=O)NCCOCCOCCNC(=O)CCC(=O)NCCOCCOCCNC(=O)CCC(=O)N[C@@H](CCCCNC(=O)CCCC[C@@H]3SC[C@@H]4NC(=O)N[C@@H]43)C(N)=O)CCCCC2)cc1
inhibition (Mus musculus [1]): inactive

Activity [2]: inactive
inhibition [3]: Active
Activity [6]: Active
Activity [9]: inactive
Activity [10]: Active
Activity [14]: Active
Activity [17]: Active
Activity [20]: Active
inhibition [22]: Active
Activity [23]: Active
Activity [26]: inactive
Activity [28]: inactive
Activity [30]: inactive
Activity [33]: inactive
SMILES: Cc1ccccc1NC(=O)Nc1ccc(CC(=O)N[C@@H](CCCCNC(=O)/C=C/c2cccnc2)C(=O)N[C@@H](CCCC(=O)O)C(=O)NC2(C(N)=O)CCCCC2)cc1
Activity (CHO [4]): Active
Activity (CHO [5]): Active
inhibition (Mus musculus [7]): Active
Activity (CHO [8]): Active
Activity (CHO [11]): Active
Activity (CHO [12]): Active
Activity (CHO [13]): Active
Activity (CHO [15]): inactive
Activity (CHO [16]): Active
Activity (CHO [18]): inactive
Activity (CHO [19]): Active
Activity (CHO [21]): Active
Activity (CHO [24]): inactive
Activity (CHO [25]): Active
Activity (CHO [27]): Active
Activity (CHO [29]): Active
Activity (CHO [31]): Active
Activity (CHO [32]): Active

— ChEMBL document CHEMBL1240310, “Combinatorial chemistry identifies high-affinity peptidomimetics against alpha4beta1 integrin for in vivo tumor imaging” (Nat Chem Biol, 2006)
